Laboratory results from ChEMBL document CHEMBL1133165, “Synthesis and cytostatic activity of substituted 6-phenylpurine bases and nucleosides: application of the Suzuki-Miyaura cross-coupling reactions of 6-chloropurine derivatives with phenylboronic acids” (J Med Chem, 2000).

Legend:
HeLa [1] = assay: In vitro inhibition of cell growth (Cytostatic activity) of human cervix carcinoma HeLa S3 cells (ATCC CCL 2.2); format: functional, cell-based
L1210 [2] = assay: In vitro inhibition of cell growth (Cytostatic activity) of mouse leukemia L1210 cells (ATCC CCL 219); format: functional, cell-based
CCRF-CEM [3] = assay: In vitro inhibition of cell growth (Cytostatic activity) of human T-lymphoblastoid CCRF-CEM cell line (ATCC CCL 119); format: functional, cell-based
Procedure, shortened: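 CCRF-CEM cells grown in RPMI 1640 with L-glutamine (0.3 g/L) and 10% bovine serum, seeded at 10⁵ mL^-1. After 24 h at 37 °C under CO₂, compounds were added at five concentrations. Cells were counted with a cell counter 72 h after addition. IC50 values were derived from the counts.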

L1210 [4] = assay: In vitro inhibition of cell growth (Cytostatic activity) of mouse leukemia L1210 cells (ATCC CCL 219); inhibition @ 10 uM/L; format: functional
HeLa [5] = assay: In vitro inhibition of cell growth (Cytostatic activity) of human cervix carcinoma HeLa S3 cells (ATCC CCL 2.2); inhibition @ 10 uM/L; format: functional
CCRF-CEM [6] = assay: In vitro inhibition of cell growth (Cytostatic activity) of human T-lymphoblastoid CCRF-CEM cell line (ATCC CCL 119); inhibition @ 10 uM/L; format: functional

Row | SMILES | IC50 (HeLa [1]) | IC50 (L1210 [2]) | IC50 (CCRF-CEM [3]) | Inhibition (L1210 [4]) | Inhibition (HeLa [5]) | Inhibition (CCRF-CEM [6])
1 | OC[C@H]1O[C@@H](n2cnc3c(-c4ccccc4)ncnc32)[C@H](O)[C@@H]1O | 2.7 µM | 9 µM | 0.7 µM |  |  | 
2 | CC(=O)OC[C@H]1O[C@@H](n2cnc3c(-c4ccc(F)cc4)ncnc32)[C@H](OC(C)=O)[C@@H]1OC(C)=O | 15 µM |  | 4 µM | <20% |  | 
3 | CC(=O)OC[C@H]1O[C@@H](n2cnc3c(-c4ccc(F)cc4F)ncnc32)[C@H](OC(C)=O)[C@@H]1OC(C)=O |  |  |  | <20% | <20% | <20%
4 | CC(=O)OC[C@H]1O[C@@H](n2cnc3c(-c4ccccc4C)ncnc32)[C@H](OC(C)=O)[C@@H]1OC(C)=O |  |  |  | <20% | <20% | <20%
5 | COc1ccc(-c2ncnc3c2ncn3[C@@H]2O[C@H](COC(C)=O)[C@@H](OC(C)=O)[C@H]2OC(C)=O)cc1 | 19 µM | 17 µM | 4.3 µM |  |  | 
6 | CC(=O)OC[C@H]1O[C@@H](n2cnc3c(-c4ccc(C)cc4)ncnc32)[C@H](OC(C)=O)[C@@H]1OC(C)=O |  |  |  | <20% | <20% | <20%
7 | CC(=O)OC[C@H]1O[C@@H](n2cnc3c(-c4ccc(F)c(F)c4)ncnc32)[C@H](OC(C)=O)[C@@H]1OC(C)=O | 15 µM |  | 8.3 µM | <20% |  | 
8 | CC(=O)OC[C@H]1O[C@@H](n2cnc3c(-c4ccccc4)ncnc32)[C@H](OC(C)=O)[C@@H]1OC(C)=O |  |  | 10.5 µM | <20% | <20% | 
9 | COc1cccc(-c2ncnc3c2ncn3[C@@H]2O[C@H](COC(C)=O)[C@@H](OC(C)=O)[C@H]2OC(C)=O)c1 |  |  |  | <20% | <20% | <20%
10 | CC(=O)OC[C@H]1O[C@@H](n2cnc3c(-c4ccc(Cl)cc4)ncnc32)[C@H](OC(C)=O)[C@@H]1OC(C)=O |  |  | 4.3 µM | <20% | <20% | 
11 | CCOc1ccc(-c2ncnc3c2ncn3[C@@H]2O[C@H](COC(C)=O)[C@@H](OC(C)=O)[C@H]2OC(C)=O)cc1 |  |  | 3.8 µM | <20% | <20% | 
12 | CCOc1ccc(-c2ncnc3c2ncn3C2O[C@H](CO)[C@@H](O)[C@H]2O)cc1 (some centres not stated) | 5 µM | 2.5 µM | 0.6 µM |  |  | 
13 | COc1cccc(-c2ncnc3c2ncn3C2O[C@H](CO)[C@@H](O)[C@H]2O)c1 (some centres not stated) |  |  | 4.8 µM |  |  | 
14 | COc1ccc(-c2ncnc3c2ncn3C2O[C@H](CO)[C@@H](O)[C@H]2O)cc1 (some centres not stated) | 4.3 µM | 1.5 µM | 0.25 µM |  |  | 
15 | OC[C@H]1OC(n2cnc3c(-c4ccc(F)c(F)c4)ncnc32)[C@H](O)[C@@H]1O (some centres not stated) | 2.5 µM | 20 µM | 1.4 µM |  |  | 
16 | OC[C@H]1OC(n2cnc3c(-c4ccc(F)cc4)ncnc32)[C@H](O)[C@@H]1O (some centres not stated) | 2.5 µM | 4.5 µM | 0.75 µM |  |  | 
17 | Cc1ccc(-c2ncnc3c2ncn3C2O[C@H](CO)[C@@H](O)[C@H]2O)cc1 (some centres not stated) |  |  | 1.5 µM |  |  | 
18 | OC[C@H]1OC(n2cnc3c(-c4ccc(Cl)cc4)ncnc32)[C@H](O)[C@@H]1O (some centres not stated) | 5 µM |  | 0.9 µM |  |  | 
19 | Cc1ccccc1-c1ncnc2c1ncn2C1O[C@H](CO)[C@@H](O)[C@H]1O (some centres not stated) |  |  |  | <20% | <20% | <20%
